Measured values: the EternaBench riboswitch data

Test system: MS2 coat protein
Assay: apparent Kd, MS2 coat protein; higher = weaker binding; RNA-MaP array; FMN 200 µM where present
Outline: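 Two titrations, one without ligand and one with constant ligand, were run with SNAP-549-labelled MS2 coat protein from 0.7 or 1.5 nM, doubling to 3 µM. The targets were designs transcribed by stalled E. coli RNA polymerase on Illumina sequencing-chip clusters, in 100 mM Tris-HCl pH 7.5, 80 mM KCl, 4 mM MgCl2, BSA, DTT, yeast tRNA and Tween-20. The apparent Kd is the median of filtered per-cluster binding-curve fits, with green signal normalised to red-channel RNA signal and control-cluster median Fmax.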

[1] = designed as: OFF switch for flavin mononucleotide, no ligand
[2] = ligand present: flavin mononucleotide, designed as: OFF switch for flavin mononucleotide
[3] = designed as: ON switch for flavin mononucleotide, no ligand
[4] = ligand present: flavin mononucleotide, designed as: ON switch for flavin mononucleotide

| Sequence | apparent Kd [1] | apparent Kd [2] | apparent Kd [3] | apparent Kd [4] |
| --- | --- | --- | --- | --- |
| AGAUGACAUGUAGGAUAUCGAGGCCUGAGGCCUCGAGAAGGACAUGAGGAUCACCCAUGUUUGCCGAGCAUGGAAUCCCGCACU | 29.1 nM | 205 nM | – | – |
| GAGGACUGAUAAUAAUGUAGAAAUACAUGAGGAUCACCCAUGUAGGAUAUCGUCAGGAAUACUGACGAGAAGGACAUACAGUCC | 16 nM | 23.2 nM | – | – |
| AGAGCCUCGUGAGGAUAUACAUGAGGAUCACCCAUGUAAAUGGAAUAACGGAGGAAACUCCGAAUGUAGAAGGCACGAGGCUCA | 79.9 nM | 966 nM | – | – |
| AAAAAGUCAGGAUAUUCGGAUAGGAAAACGAAAACCUAUCCGAAGAAGGGACAUGAGGAUCACCCAUGUAAAAA | 27.4 nM | 46.5 nM | – | – |
| ACAAAUGGAGGAUAUACAUGAGGAUCACCCAUGUAUAUCCUACAUGUGUGAUAAUCAUGUAGAAGGCCAUUUGA | 14 nM | 12.3 nM | – | – |
| AGGCGAGUAGGAUAUGCGUAUUUACGGGAAAGCUGGAUGAUACAUGAGGAUCACCCAUGUAGAAGGGCUCUGAA | 19.2 nM | 15.3 nM | – | – |
| AAUUUAAUACAUGAGGAUCACCCAUGUAAUACUAGUAAGAUCUAGGAUAUCAGCUCGAUUAGAGCUGAGAAGGAGAUCACAUGU | – | – | 92.9 nM | 27.9 nM |
| AGCAACAUGAGGAUCACCCAUGUUGGUUCGAAAACGGACUCACAGGAUAUGCGGCGUAAUCGCUCGCAGAAGGGUGCGUCCUCA | – | – | 14.1 nM | 25.6 nM |
| CCUCCACAUGAGGAUCACCCAUGUCAGGAUAUCGUGUGUGUUUUUUCGGUCUUUCGUGCGAGAAGGGACGUCUG | 51.6 nM | 52.3 nM | – | – |
| UUUUGGCAUGUAGGAUAUGGGUCCGAUUAGGAUUUAGAAGGACAUGAGGAUCACCCAUGUGCAUUUAAUUGGUCUUUUUUUUUU | 102 nM | 133 nM | – | – |
| GCUGCGCGAGGAUAUGCGGUUUGUGCUUUGGCCCAUGGCGUACAUGAGGAUCACCCAUGUAGAAGGCGUGUGGG | 13.5 nM | 13.8 nM | – | – |
| UUUAUUAAACAAGGAUAUCAUUUGUGUACAAGUUUUACAUGAGGAUCACCCAUGUUAAAUGGUUUUGAGAAGGUGUUUAGAAUU | – | – | 34.2 nM | 25.2 nM |
| GCGAUUGCGUAGAAGGUACAAUUUAAUACAUUGUAAGGAUAUACUUACAUGAGGAUCACCCAUGUUAAUGGAAUUUGCAAUCGC | – | – | 16.7 nM | 10.8 nM |
| CUUUAGUGAGGAUAUCAGUGGUAAUACAAUAGUAUUACUACUGAGAAGGCACAUGAGGAUCACCCAUGUUCCUC | 26.6 nM | 155 nM | – | – |
| ACGUGUCGUGUAGGAUAUGACACAGGAAACUGGUCAGAAGGACAUGAGGAUCACCCAUGUAAAAUGUUCAAGAAUGACGUAUGC | 58.6 nM | 105 nM | – | – |
| GCCAGUUAUGUAGGAUAUGCGCAGCGAGCCUGAGCAGAAGGACAUGAGGAUCACCCAUGUGUUGCGGUUUGAGUACUAAUCGCU | 24.3 nM | 134 nM | – | – |
| GGAUGACAAAGUCAUCCUAUUCGAACAUGAGGAUCACCCAUGUAGGAUAUGCUACUCAAAGAGUAGCAGAAGGACAUGUGCCUU | 32.6 nM | 178 nM | – | – |
| UUUUUGUCAGGAUAUCAAAAGUACUACUUCGGUAGUACUUUUGAGAAGGGACAUGAGGAUCACCCAUGUAGUUU | 61.4 nM | 285 nM | – | – |
| UUCUUGGCAGGAUAUGCUUUUUUAGACAUGAGGAUCACCCAUGUGAUUAUUUUUGGUUUUGCAGAAGGGCCUUAAU | 65.4 nM | 87.2 nM | – | – |
| GCAGGAUAAGUGAGGAUAUACCUCUGGAUACAGAGGUAGAAGGCACAUGAGGAUCACCCAUGUCUAUAACCUGC | 15.5 nM | 22.4 nM | – | – |
| AUCCGGCGUGUAGGAUAUGGAAAAGAUUAGGAACCAGAAGGACAUGAGGAUCACCCAUGUACAUGUAAACAGUCAUCACCGGAA | 11.4 nM | 28.6 nM | – | – |
| AAAUGCAUAAAGGACACAUGAGGAUCACCCAUGUUUCUGUUCAAGGAUAUGAGGUGAAUGAUCCGUCAGAAGGUGAACUUGCUU | – | – | 180 nM | 400 nM |
| GGUACUCAAAGAGUACGGAGUCGAACAUGAGGAUCACCCAUGUAGGAUAUGCUAAGCUUGAAGUUGCAGAAGGACAUGUGCAGC | 10.7 nM | 11.1 nM | – | – |
| AUUUAUGGCCAGAAGGACAUGAGGAUCACCCAUGUAGGAUAUGGACGAUUUUACUCGGCGGUUUGUUAAGGAAGCACCGGCGGU | – | – | 7.76 nM | 6.08 nM |
| AGAUUUCAUGAGGAUAUCGUAUUAGAUUUAUUGCGAGAAGGCAUGACAUGAGGAUCACCCAUGUAGUGUUGGUU | 49.3 nM | 96.6 nM | – | – |
| ACAAAUGGAGGAUAUACAUGAGGAUCACCCAUGUUUAUCCUACAUAUGUGAUACUCAUGUAGAAGGCCAUUUGA | 13.1 nM | 12.6 nM | – | – |
| GGGCUCGGAGGAUAUACAUGAGGAUCACCCAUGUAGGGCUCGGGUAUUUCUGGGUCUUGUAGAAGGCUGGGUCU | 21.3 nM | 30 nM | – | – |
| UAUAUUAACAAGAAGGCUAACAUGAGGAUCACCCAUGUUGUACAUGGAUAUAGAGGAUAUUGCUAAUAAUUAUUUAUCAUAAUU | 20.4 nM | 18.3 nM | – | – |

| Sequence | apparent Kd [1] | apparent Kd [2] | apparent Kd [3] | apparent Kd [4] |
| --- | --- | --- | --- | --- |
| AGUACUCAAAGAGUACGCGUAAGCACAUGAGGAUCACCCAUGUAGGAUAUGCUACUCAAAGAGUAGUAGAAGGACAUAUACCUC | 5.2 nM | 6.34 nM | – | – |
| CUCAUUAGUCAGGAUAUCGUGUGGGUAAUUGUACGAGAAGGGACGACAUGAGGAUCACCCAUGUGGUCUUUGAG | 71 nM | 317 nM | – | – |
| CAUACACAUGAGGAUCACCCAUGUGAGGAUAUGCGUACGUUGUCCGUAGGCGACGUGCGCAGAAGGCGCGUGAG | 60.1 nM | 67.6 nM | – | – |
| AUUUUGUCAGGAUAUGAGUAGUAGGACGAAAGUGCUACUACUUAGAAGGGACAUGAGGAUCACCCAUGUCUUCC | 13.9 nM | 16.8 nM | – | – |
| ACAUGAGGAUCACCCAUGUUGACAUAGGAUAUACAACAUUAGUUUCAUUCAUGUAAACUUUGAUAGUAGAAGGAUGGUACAUGA | 13.2 nM | 13 nM | – | – |
| GUCGUGUGAGGAUAUGAUUUUUCGGCGGGAUUGCGACUGCUUCAGAAGGCACAUGAGGAUCACCCAUGUAUGUC | 10.7 nM | 25.5 nM | – | – |
| GUGGUCAGACAUGAGGAUCACCCAUGUGGAAUAAAUAACACACAGGAUAUGUAAUAUAAAAUAUAACAGAAGGGUGGAUUGGUG | – | – | 352 nM | 181 nM |
| GGUGCAUAUGAGAAGGCGAUCAUGAAACAUGAUCGAGGAUAUCAUGUAAACAUGAGGAUCACCCAUGUAUGGGAAAAGUGCAUC | – | – | 85.4 nM | 10.7 nM |
| GCAGGAUAAGUGAGGAUAUACCUCUGGAUACAGAGGUAGAAGGUACAUGAGGAUCACCCAUGUCUAUAACCUGC | 14.6 nM | 16.1 nM | – | – |
| AGUCGGAGCAGAGGAUAUAUACAUGAGGAUCACCCAUGUAAAUGAAUGAGCUGGAAACAGCAAGUAUAGAAGGCUGCUCCGACA | 15.2 nM | 16 nM | – | – |
| AAUAACAGAGGAUAUACUAUUUUAUGUGUUUGUUAUUUUGAACAUGAGGAUCACCCAUGUAGAAGGCUGAAUAA | 25 nM | 27.2 nM | – | – |
| UUGGACGUCGUAGGAUAUGUAGGAUAUUCCUACAUGAGGAUCACCCAUGUUGACAUGGAAGAAGGACAGAAGGACGAUGUCCAU | – | – | 566 nM | 14.2 nM |
| CAGGUGUUAGGAUAUCGGAGAUUGAGGCAGACGGGAAUAUUCGAGAAGGAACAUGAGGAUCACCCAUGUAGUAG | 24.5 nM | 28.9 nM | – | – |
| CUGAGGUCAGGAUAUGCAUGGCGGGACUUGCGUCGUGGCGUGCAGAAGGGACAUGAGGAUCACCCAUGUGGAGC | 86.7 nM | 249 nM | – | – |
| AAAUAAAUGACUAAGGAUAUAUCAGAGAAAACAUGAGGAUCACCCAUGUAAUAAUAAAAAGGGUGAUAGAAGGUAGUCAACAAACA | – | – | 222 nM | 44.5 nM |
| GGUGUCAUCGAGAAGGCCUCAACAUGAGGAUCACCCAUGUUGUAAUAUGGGAGGAUAUCGAUGAUACAGCUACGUUUCGUAGCA | – | – | 18.5 nM | 6.1 nM |
| AUCAGCUCGUCAGGAUAUACGUCACUGCGUCAGCAGUAUGGUAAGAUCACAUGAGGAUCACCCAUGUAGAAGGGACGAGCUGAU | 62.2 nM | 663 nM | – | – |
| CUAGACAUAUCAGGAUAUCAUCGCGUGGAUUAACCCUGUGAUUACAUGAGGAUCACCCAUGUGCUUGAGAAGGGAUUACUAUUU | 35.7 nM | 145 nM | – | – |
| UCCCUUAGUGUAAGGAUAUCGUUCCAUUGACGGAGCGAGAAGGUACAUGAGGAUCACCCAUGUGUCAAUGCCGG | 20 nM | 54.4 nM | – | – |
| GUCAGCUCGUGAGGAUAUACAACACUGCUUCGGCAGUGUACUAAGAUCACAUGAGGAUCACCCAUGUAGAAGGCACGAGCUGAU | 14.6 nM | 246 nM | – | – |
| UGUCCAUAGCAGAAGGACAUGAGGAUCACCCAUGUAAUCAUACAACCAAAUGUAGGAUAUGCUAUGGACUAAGAGCGAAAGCUC | 7.5 nM | 34.4 nM | – | – |
| GGGUGACAUGAGGAUCACCCAUGUCAGGAUAUGAUACUAUGUACUUCGGUACAUAGUAUCAGAAGGGACAUAAA | 104 nM | 27.1 nM | – | – |
| AGUGUCAUCGAGAAGGCCUCAACAUGAGGAUCACCCAUGUUGCAAAAUGGGAGGAUAUCGCGCAAAAAGCUACGUUUCGUAGCA | – | – | 43.1 nM | 6.96 nM |
| GCCAUCGCAUGAGGAUAUGCUCCCGUUUCGGGAGCAGAAGGCAUGUGAUAACACAUGAGGAUCACCCAUGUAGUUAAGAUGGCA | – | – | 5.31 nM | 4.45 nM |
| GGGUACAUCGGAGGAUAUCAUGUAAAUACAUGAGGAUCACCCAUGUCGAUGGAGACAUCGGAGAUUCAGAAGGCCGAUGUACCG | – | – | 108 nM | 35.5 nM |
| GAAGGGUAUGAGAAGGCAUAAUUUAUAUUACCACAUGUUUACAUGAGGAUCACCCAUGUUUCCUAUGAGGAUAUCAUACCGAGA | 12.4 nM | 12.7 nM | – | – |
| GUCAGCUCGUGAGGAUAUACAACACUGCUUCGGCAGUGUAUUAAGAUCACAUGAGGAUCACCCAUGUAGAAGGCACGGGCUGAU | 14 nM | 323 nM | – | – |
